Test results as given in ChEMBL document CHEMBL3992522, “Antileishmanial Activity of Pyrazolopyridine Derivatives and Their Potential as an Adjunct Therapy with Miltefosine” (J Med Chem, 2017).
Converted amounts (≈) assume the structure as drawn. The source made the active and inactive calls. The rule behind the calls is not given here.

What was measured:
Leishmania donovani [1] = assay: Antileishmanial activity against Leishmania donovani MHOM/IN/80/DD8 promastigote forms harboring luciferase gene after 72 hrs by Steady-Glo reagent based two fold dilution assay; type: functional; settings: MHOM/IN/80/DD8, 72 h
Method in brief: (§1)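 Promastigotes or J774-resident amastigotes treated 72 h with six two-fold dilutions from 200 µM down to 6.25 µM. Luciferase RLU fitted by four-parameter Hill non-linear regression to derive the […] inhibitory concentration (MIC).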

Leishmania donovani [2] = assay: Antileishmanial activity against Leishmania donovani amastigote forms infected in Balb/c mouse assessed as inhibition of parasitic burden in liver at 25 mg/kg, ip administered for 5 consecutive days measured on day 7 post last treatment by Giemsa staining based assay relative to control; settings: 168 h
Mus musculus [3] = assay: Decrease in IL-10 level in Balb/c mouse splenocytes infected with Leishmania donovani amastigote forms at 25 mg/kg, ip co-treated with 5 mg/kg, po miltefosine administered for 5 consecutive days measured on day 4 post last treatment by sandwich ELISA relative to control; type: functional
Method in brief: (§2)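 Splenocytes (2×10^6) from treated infected BALB/c mice taken on day 4 or 7 post-treatment. Cultured in phenol-red-free RPMI 1640 with 5 μg/mL soluble L. donovani antigen for 72 h at 37 °C, 5% CO2. Supernatant cytokines measured by sandwich ELISA against a standard curve. Mean ± SD, n = 5 mice per group, three independent experiments.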

Leishmania donovani [4] = assay: Induction of mitochondrial membrane potential loss in Leishmania donovani MHOM/IN/80/DD8 promastigote forms at 50 uM after 48 hrs by JC-1 staining based flow cytometry (reference value: 5.02%); type: functional
[5] = Half life in mouse liver S9 fractions at 1 mM in presence of NADPH by HPLC method; type: ADME, tissue-based
[6] = Metabolic stability in mouse liver S9 fractions at 1 mM after 60 mins in presence of NADPH by HPLC method; type: ADME; settings: read-out: Stability
[7] = AUC (0 to infinity) in Swiss mouse at 50 mg/kg, po by LC-MS/MS analysis; type: ADME, organism-based; set-up: dose 50 mg/kg, route oral, time infinity; settings: in vivo
[8] = Selectivity index, ratio of CC50 for mouse J774 cells to IC50 for Leishmania donovani MHOM/IN/80/DD8 amastigote forms infected in mouse J774 cells; type: toxicity, cell-based; settings: read-out: Ratio CC50/IC50
Method in brief: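 CC50: Vero or J774 cells (1×10^5/well) exposed 72 h to seven two-fold dilutions, 500–7.81 μM; MTT 2 h at 37 °C, formazan in DMSO read at 540 nm. IC50: luciferase-expressing Dd8 amastigotes in J774 macrophages (1:8), 72 h, luminescence, four-parameter Hill fit. SI = CC50/IC50, IC50 mean of three experiments.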

Leishmania donovani [9] = assay: Induction of apoptosis in Leishmania donovani MHOM/IN/80/DD8 promastigote forms assessed as DNA fragmentation at IC50 after 48 hrs by propidium iodide staining based TUNEL assay; type: functional
Method in brief: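 DNA fragmentation detected by TUNEL under fluorescence and phase-contrast microscopy, with counts of TUNEL-positive cells; three independent experiments.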

Leishmania donovani [10] = assay: Antileishmanial activity against Leishmania donovani amastigote forms infected in Balb/c mouse assessed as reduction in spleen weight at 12.5 to 200 mg/kg, ip administered for 5 consecutive days; type: functional, organism-based
[11] = Cytotoxicity against mouse J774 cells assessed as cell viability […] after 72 hrs by MTT assay relative to control; type: cell-based; settings: read-out: Activity
Method in brief: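 Vero and J774 cells seeded at 1×10^5 per well for 24 h, then exposed 72 h to seven two-fold dilutions from 500 to 7.81 μM. MTT solution (5 mg/mL stock) added for 2 h at 37 °C, formazan dissolved in DMSO and read at 540 nm. CC50 derived by the Huber and Koella method.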

[12] = Metabolic stability in mouse liver S9 fractions assessed as rate constant for metabolism at 1 mM after 60 mins in presence of NADPH by HPLC method; type: ADME, tissue-based
Leishmania donovani [13] = assay: Induction of apoptosis in Leishmania donovani MHOM/IN/80/DD8 promastigote forms assessed as cell rounding at 50 uM after 48 hrs by propidium iodide staining based fluorescent microscopic method; type: functional
Leishmania donovani [14] = assay: Antileishmanial activity against Leishmania donovani amastigote forms infected in Balb/c mouse assessed as inhibition of parasitic burden in spleen at 50 mg/kg, ip administered for 5 consecutive days measured 1 week post last treatment by Giemsa staining based assay relative to control; type: functional; settings: 168 h
Leishmania donovani [15] = assay: Antileishmanial activity against Leishmania donovani MHOM/IN/80/DD8 promastigote forms harboring luciferase gene at 7.19 uM up to 72 hrs by MTT assay relative to control; type: functional; settings: MHOM/IN/80/DD8, 72 h
Leishmania donovani [16] = assay: Antileishmanial activity against Leishmania donovani MHOM/IN/80/DD8 amastigote forms harboring luciferase gene infected in mouse J774 cells after 72 hrs by Steady-Glo reagent based two fold dilution assay; type: functional; settings: MHOM/IN/80/DD8, 72 h; method in brief: as §1
Mus musculus [17] = assay: Restoration of T cell proliferation in Balb/c mouse splenocytes infected with Leishmania donovani amastigote forms at <25 mg/kg, ip administered for 5 consecutive days measured on day 4 and 7 post last treatment followed by soluble Leishmania donovani promastigote antigen-stimulation for 72 hrs by MTT assay relative to control
Leishmania donovani [18] = assay: Induction of apoptosis in Leishmania donovani MHOM/IN/80/DD8 promastigote forms assessed as early apoptotic cells at IC50 after 48 hrs by Annexin V-FITC/propidium iodide staining based flow cytometry (reference value: 7.41%); type: functional
Leishmania donovani [19] = assay: Antileishmanial activity against Leishmania donovani amastigote forms infected in Balb/c mouse assessed as inhibition of parasitic burden in spleen at 25 mg/kg, ip administered for 5 consecutive days measured on day 7 post last treatment by Giemsa staining based assay relative to control; settings: 168 h
Mus musculus [20] = assay: Increase in IL-12 level in Balb/c mouse splenocytes infected with Leishmania donovani amastigote forms at 25 mg/kg, ip co-treated with 5 mg/kg, po miltefosine administered for 5 consecutive days measured on day 7 post last treatment by sandwich ELISA relative to control; type: functional; method in brief: as §2
Mus musculus [21] = assay: Decrease in TGFbeta level in Balb/c mouse splenocytes infected with Leishmania donovani amastigote forms at 25 mg/kg, ip co-treated with 5 mg/kg, po miltefosine administered for 5 consecutive days measured on day 4 post last treatment by sandwich ELISA relative to control; type: functional; method in brief: as §2
[22] = Tmax in Swiss mouse at 50 mg/kg, po by LC-MS/MS analysis; type: ADME, organism-based; settings: in vivo
Leishmania donovani [23] = assay: Induction of apoptosis in Leishmania donovani MHOM/IN/80/DD8 promastigote forms assessed as late apoptotic cells at 50 uM after 48 hrs by Annexin V-FITC/propidium iodide staining based flow cytometry (reference value: 0.86%); type: functional
Mus musculus [24] = assay: Restoration of T cell proliferation in Balb/c mouse splenocytes infected with Leishmania donovani amastigote forms at 25 mg/kg, ip co-treated with 5 mg/kg, po miltefosine administered for 5 consecutive days measured on day 4 post last treatment followed by soluble Leishmania donovani promastigote antigen-stimulation for 72 hrs by MTT assay relative to control; type: functional
Method in brief: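 Splenocytes from treated infected BALB/c mice (day 4 or 7 post-treatment) isolated by Ficoll gradient, plated at 10^5/well in triplicate in phenol red-free RPMI 1640, stimulated with 5 μg/mL SLA for 72 h at 37 °C, 5% CO2. Proliferation read by MTT (0.5 mg/mL), formazan dissolved in DMSO, OD 540 nm.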

## COc1ccc(C2C3=C(CCC3=O)Nc3c2c(-c2c[nH]c4ccccc24)nn3-c2ccc(Cl)c(Cl)c2)cc1OC (centres undefined)
Leishmania donovani [1]
  MIC: 50 µM (≈ 28.6 µg/mL)
Leishmania donovani [2]
  inhibition in vivo at 25 mg/kg: > 48%
Mus musculus [3]
  inhibition (INH): 91%
Leishmania donovani [4]
  Activity: 44.9%
[5]
  half-life at 1000 µM: 0.841 h
[6]
  remaining at 1 h, 1000 µM: 45%
[7]
  AUC(0-inf): 31.7 µM·h
[8]
  selectivity ratio: 101
Leishmania donovani [9]
  Activity: Active
Leishmania donovani [10]
  Activity: Active
[11]
  viability at 72 h: > 95%
[12]
  k el at 1 h, 1000 µM: 0.000217 s⁻¹
Leishmania donovani [13]
  Activity: Active
Leishmania donovani [14]
  inhibition in vivo at 50 mg/kg: > 93%
Leishmania donovani [15]
  inhibition at 7.19 µM: > 95%
Leishmania donovani [16]
  MIC: 50 µM (≈ 28.6 µg/mL)
Mus musculus [17]
  fold change (FC): 2.2 - 3.4
Leishmania donovani [18]
  Activity: 17.2%
Leishmania donovani [19]
  inhibition in vivo at 25 mg/kg: > 59%
Mus musculus [20]
  fold change (FC): 11.3
Mus musculus [21]
  inhibition (INH): 88%
[22]
  Tmax: 1.75 h
Leishmania donovani [23]
  Activity: 54.2%
Mus musculus [24]
  fold change (FC): 9.9
